From ChEMBL document CHEMBL1154546, “Synthesis of 5- and 6-substituted 2-(4-dimethylaminophenyl)-1,3-benzoxazoles and their in vitro and in vivo evaluation as imaging agents for amyloid plaque” (Bioorg Med Chem Lett, 2009)
The source made the active and inactive calls.

Tests used:
[1] = Displacement of [3H]BTA1 from amyloid beta (1 to 40) peptide by […]
Papio anubis = experiment: In vivo binding affinity to amyloid beta (1 to 40) peptide in ovariectomized baboon by SPECT imaging; format: functional, organism-based; conditions: tested as the 123I-labelled form
Summary of the method: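 Nonhuman primate fasted 18-24 h, immobilized with ketamine (10 mg/kg i.m.) plus glycopyrrolate (10 μg/kg i.m.) 2 h before study, intubated, kept on 2.5% isoflurane, vitals checked every 15 min. 123I tracer (3.2 mCi in 8 mL, ethanol/saline) injected. Continuous brain-dedicated SPECT at 159 keV for 1 h. Reconstruction used ramp plus Butterworth filter (cutoff 0.65 cm-1).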

Ki [1] [nM] | SMILES | Activity (Papio anubis)
18.9 | Cc1ccccc1C(=O)Nc1ccc2oc(-c3ccc(N(C)C)cc3)nc2c1 | –
628 | COc1cc(C(=O)Nc2ccc3nc(-c4ccc(N(C)C)cc4)oc3c2)cc(OC)c1OC | –
12 | CN(C)c1ccc(-c2nc3cc(NC(=O)c4ccccc4)ccc3o2)cc1 | –
112 | Cc1ccccc1C(=O)Nc1ccc2nc(-c3ccc(N(C)C)cc3)oc2c1 | –
17.2 | CN(C)c1ccc(-c2nc3cc(NC(=O)c4ccc5c(c4)OCO5)ccc3o2)cc1 | –
13.4 | Cc1cccc(C(=O)Nc2ccc3oc(-c4ccc(N(C)C)cc4)nc3c2)c1 | –
13.2 | Cc1ccc(C(=O)Nc2ccc3oc(-c4ccc(N(C)C)cc4)nc3c2)cc1 | –
31.5 | Cc1cccc(C(=O)Nc2ccc3nc(-c4ccc(N(C)C)cc4)oc3c2)c1 | –
109 | COc1cc(C(=O)Nc2ccc3oc(-c4ccc(N(C)C)cc4)nc3c2)cc(OC)c1OC | –
60.1 | CN(C)c1ccc(-c2nc3ccc(NC(=O)c4ccc(I)cc4)cc3o2)cc1 | –
9.3 | CN(C)c1ccc(-c2nc3cc(NC(=O)c4ccc(I)cc4)ccc3o2)cc1 | inactive
19.7 | CN(C)c1ccc(-c2nc3ccc(NC(=O)c4ccc5c(c4)OCO5)cc3o2)cc1 | –
86 | Cc1ccc(C(=O)Nc2ccc3nc(-c4ccc(N(C)C)cc4)oc3c2)cc1 | –
26 | CN(C)c1ccc(-c2nc3ccc(NC(=O)c4ccccc4)cc3o2)cc1 | –
